Columns and labels:
[1] = Inhibition of influenza B virus neuraminidase
Summary of the method: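 Purified intact influenza B virions as neuraminidase source. Preincubated 30 min at room temperature with two-fold inhibitor dilutions in 50 mM sodium acetate pH 6.0, 100 μM CaCl2, 320 μM MgCl2, 60 mM NaCl. Then 100 μM 2'-(4-methylumbelliferyl)-α-D-N-acetylneuraminic acid, 15 min at 37 °C, stopped with 5 volumes 0.2 M glycine-NaOH pH 11. Fluorescence read-out. IC50 from log(inhibitor) vs normalized response, cross-checked against the linear region of the fractional-activity curve.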

[2] = target: T1, Neuraminidase (Influenza A virus, UniProt B4URF0); experiment: Inhibition of influenza A virus neuraminidase
Summary of the method: (§1)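 Enzyme source was purified intact virions. Then 100 μM 2'-(4-methylumbelliferyl)-α-D-N-acetylneuraminic acid was added and incubated 15 min at 37 °C. Reactions were stopped with 0.2 M glycine-NaOH pH 11. IC50 came from normalized log(inhibitor)-response fitting, cross-checked against the linear region of fractional activity versus concentration.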

[3] = target: T1, Neuraminidase; experiment: Inhibition of Influenza A virus (A/Solomon Islands/3/2006(H1N1)) neuraminidase using fluorogenic substrate 2'-(4-methylumbelliferyl)-alpha-D-N-acetylneuraminic acid preincubated with inhibitor for 30 mins measured after 15 mins by fluorescence analysis
Summary of the method: (§2)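 Purified intact virions served as the NA source. They were preincubated 30 min at room temperature with two-fold inhibitor dilutions in 50 mM sodium acetate pH 6.0, 100 µM CaCl2, 320 µM MgCl2 and 60 mM NaCl. 100 µM MUNANA was added, then incubated 15 min at 37 °C and stopped with 5 volumes 0.2 M glycine-NaOH pH 11. IC50 came from a log(inhibitor)-normalized response fit, cross-checked from the linear region of fractional activity versus concentration.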

[4] = target: T1, Neuraminidase; experiment: Inhibition of Influenza A virus (A/Uruguay/716/2007(H3N2)) neuraminidase using fluorogenic substrate 2'-(4-methylumbelliferyl)-alpha-D-N-acetylneuraminic acid preincubated with inhibitor for 30 mins measured after 15 mins by fluorescence analysis; summary of the method: as §2
[5] = Inhibition of Influenza B virus (B/Malaysia/2506/2004) neuraminidase using fluorogenic substrate 2'-(4-methylumbelliferyl)-alpha-D-N-acetylneuraminic acid preincubated with inhibitor for 30 mins measured after 15 mins by fluorescence analysis; summary of the method: as §2
[6] = target: T1, Neuraminidase; experiment: Inhibition of Influenza A virus (A/Oklahoma/3052/2009(H1N1)) neuraminidase using fluorogenic substrate 2'-(4-methylumbelliferyl)-alpha-D-N-acetylneuraminic acid preincubated with inhibitor for 30 mins measured after 15 mins by fluorescence analysis; summary of the method: as §2
[7] = target: T1, Neuraminidase; experiment: Inhibition of Influenza A virus (A/Wisconsin/67/2005(H3N2)) neuraminidase using fluorogenic substrate 2'-(4-methylumbelliferyl)-alpha-D-N-acetylneuraminic acid preincubated with inhibitor for 30 mins measured after 15 mins by fluorescence analysis; summary of the method: as §2
[8] = Inhibition of Influenza B virus (B/Malayasia/5206/04) neuraminidase using fluorogenic substrate 2'-(4-methylumbelliferyl)-alpha-D-N-acetylneuraminic acid preincubated with inhibitor for 30 mins measured after 15 mins by fluorescence analysis; summary of the method: as §2
[9] = target: Neuraminidase (Influenza A virus (strain A/Udorn/307/1972 H3N2), UniProt P0DOF9); experiment: Inhibition of Influenza A virus (A/udorn/1972(H3N2)) neuraminidase using fluorogenic substrate 2'-(4-methylumbelliferyl)-alpha-D-N-acetylneuraminic acid preincubated with inhibitor for 30 mins measured after 15 mins by fluorescence analysis; summary of the method: as §2
[10] = target: T1, Neuraminidase; experiment: Inhibition of influenza A virus avian N9 neuraminidase
[11] = target: Neuraminidase (Influenza B virus (strain B/Lee/1940), UniProt P03474); experiment: Inhibition of Influenza B virus (B/Lee/1940) neuraminidase using fluorogenic substrate 2'-(4-methylumbelliferyl)-alpha-D-N-acetylneuraminic acid preincubated with inhibitor for 30 mins measured after 15 mins by fluorescence analysis; summary of the method: as §1
[12] = target: Neuraminidase (Influenza A virus (A/Puerto Rico/8/1934(H1N1)), UniProt P03468); experiment: Inhibition of Influenza A virus (A/Puerto Rico/8/1934(H1N1)) neuraminidase using fluorogenic substrate 2'-(4-methylumbelliferyl)-alpha-D-N-acetylneuraminic acid preincubated with inhibitor for 30 mins measured after 15 mins by fluorescence analysis; summary of the method: as §1
[13] = target: T1, Neuraminidase; experiment: Inhibition of Influenza A virus (A/Brisbane/59/2007(H1N1)) neuraminidase using fluorogenic substrate 2'-(4-methylumbelliferyl)-alpha-D-N-acetylneuraminic acid preincubated with inhibitor for 30 mins measured after 15 mins by fluorescence analysis; summary of the method: as §2

Question: Which results are given for `CC(=O)N[C@H]1[C@H]([C@H](O)[C@H](O)CO)OC(C(=O)O)=C[C@@H]1O` [NEU5AC2EN]?
Answer: Ki [1]: 4 µM; Ki [2]: 4 µM

Question: For `O=C(O)c1ccc(N2C(=O)CCC2(CO)CO)c(COc2ccccc2)c1`, which IC50 [3] is on record?
Answer: 400 µM

Question: And the IC50 [4]?
Answer: 40 µM

Question: With `CCC(=Cc1cc(C(=O)O)ccc1N1C(=O)CCC1(CO)CO)CC` as the molecule, how does the IC50 [5] read?
Answer: 120 µM

Question: What about the IC50 [6] of the same molecule?
Answer: 3.4 µM

Question: What about the IC50 [7] of the same molecule?
Answer: 0.41 µM

Question: For `CCCC(CCC)Cc1cc(C(=O)O)ccc1N1C(=O)CCC1(CO)CO`, which IC50 [5] is on record?
Answer: 190 µM

Question: What about the IC50 [7] of the same molecule?
Answer: 0.5 µM

Question: With `CCC(C)OCc1cc(C(=O)O)ccc1N1C(=O)CCC1(CO)CO` (centres undefined) as the molecule, how does the IC50 [8] read?
Answer: 80 µM

Question: And the IC50 [3]?
Answer: 11 µM

Question: And the IC50 [4]?
Answer: 0.2 µM

Question: For `CCC(CC)Nc1cc(C(=O)O)ccc1N1C(=O)CCC1(CO)CO`, which IC50 [9] is on record?
Answer: 0.49 µM

Question: And the IC50 [10]?
Answer: 0.048 µM

Question: What about the IC50 [11] of the same molecule?
Answer: 271 µM

Question: What about the IC50 [12] of the same molecule?
Answer: 79 µM

Question: With `CC(C)OCc1cc(C(=O)O)ccc1N1C(=O)CCC1(CO)CO` as the molecule, how does the IC50 [4] read?
Answer: 4000 µM

Question: And the IC50 [13]?
Answer: > 10000 µM

Question: For `O=C(O)c1ccc(N2C(=O)CCC2(CO)CO)c(COCc2ccccc2)c1`, which IC50 [3] is on record?
Answer: 1600 µM

Question: What about the IC50 [4] of the same molecule?
Answer: 200 µM

Question: With `CC(C)Cc1cc(C(=O)O)ccc1N1C(=O)CCC1(CO)CO` as the molecule, how does the IC50 [5] read?
Answer: 140 µM

Question: What about the IC50 [4] of the same molecule?
Answer: 3 µM

Question: Which results are given for `CCC(CC)Cc1cc(C(=O)O)ccc1N1C(=O)CCC1(CO)CO`?
Answer: IC50 [5]: 32 µM; IC50 [6]: 3.2 µM; IC50 [7]: 0.2 µM

Question: For `CCC(CC)OCc1cc(C(=O)O)ccc1N1C(=O)CCC1(CO)CO`, which IC50 [8] is on record?
Answer: 30 µM

Question: What about the IC50 [3] of the same molecule?
Answer: 0.8 µM

Question: And the IC50 [4]?
Answer: 0.5 µM

Question: What about the IC50 [13] of the same molecule?
Answer: 1 µM

From ChEMBL document CHEMBL2046418, “Pyrrolidinobenzoic acid inhibitors of influenza virus neuraminidase: the hydrophobic side chain influences type A subtype selectivity” (Bioorg Med Chem, 2012)
